{"source": "ChEMBL document CHEMBL4033657", "about": "“N-Aryl-N'-ethyleneaminothioureas effectively inhibit acetylcholinesterase 1 from disease-transmitting mosquitoes” (Eur J Med Chem, 2017)", "key": {"Aedes aegypti [1]": {"tested_on": "Aedes aegypti", "assay": "Insecticidal activity against five days old adult Aedes aegypti Mombasa assessed as mortality at 10 mM applied topically on upper part of pronotum after 48 hrs (reference value: 3 to 15%)", "format": "functional", "settings": "topical"}, "Anopheles gambiae [2]": {"tested_on": "Anopheles gambiae", "assay": "Insecticidal activity against five days old adult Anopheles gambiae Kisumu assessed as mortality at 1 nmol applied topically on upper part of pronotum after 24 hrs", "format": "functional"}, "Anopheles gambiae [3]": {"tested_on": "Anopheles gambiae", "assay": "Insecticidal activity against five days old adult Anopheles gambiae Kisumu assessed as mortality at 10 mM applied topically on upper part of pronotum after 48 hrs (reference value: 14 to 22%)", "format": "functional", "settings": "topical"}, "Acetylcholinesterase [4]": {"molecular_target": "Acetylcholinesterase (Homo sapiens, UniProt P22303)", "assay": "Inhibition of recombinant human AChE expressed in HEK293F cells using acetylthiocholine iodide as substrate measured over 60 secs by Ellman's method", "set-up": "species or system HEK293"}, "Anopheles gambiae [5]": {"tested_on": "Anopheles gambiae", "assay": "Insecticidal activity against five days old adult Anopheles gambiae Kisumu assessed as mortality at 2 mM applied topically on upper part of pronotum after 24 hrs (reference value: 3 to 17%)", "format": "functional", "settings": "topical"}, "[6]": {"assay": "Selectivity ratio of IC50 for recombinant human AChE expressed in HEK293F cells to IC50 for recombinant full length Anopheles gambiae AChE1 expressed in baculovirus-infected Sf9 insect cells", "summary_of_the_method": "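Ratio of the hAChE IC50 divided by the higher of the AgAChE1 or AaAChE1 IC50. Each IC50 came from an Ellman assay (1 mM acetylthiocholine, 0.2 mM DTNB, pH 7.4, 30 °C) with eight concentrations up to 1 mM, using 2-3 replicates.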"}, "Aedes aegypti [7]": {"tested_on": "Aedes aegypti", "assay": "Insecticidal activity against 3rd instar larvae of Aedes aegypti Mombasa assessed as mortality at 50 uM administered via de-chlorinated tap water after 48 hrs (reference value: 0 to 4%)", "format": "functional"}, "Aedes aegypti [8]": {"tested_on": "Aedes aegypti", "assay": "Insecticidal activity against 3rd instar larvae of Aedes aegypti Mombasa assessed as mortality at 300 uM administered via de-chlorinated tap water after 48 hrs (reference value: 0%)", "format": "functional"}, "Anopheles gambiae [9]": {"tested_on": "Anopheles gambiae", "assay": "Insecticidal activity against 3rd instar larvae of Anopheles gambiae Kisumu assessed as mortality at 500 uM administered via de-chlorinated tap water after 48 hrs", "format": "functional"}, "Aedes aegypti [10]": {"tested_on": "Aedes aegypti", "assay": "Insecticidal activity against five days old adult Aedes aegypti Mombasa assessed as mortality at 1 nmol applied topically on upper part of pronotum after 24 hrs", "format": "functional"}, "Anopheles gambiae [11]": {"tested_on": "Anopheles gambiae", "assay": "Insecticidal activity against 3rd instar larvae of Anopheles gambiae Kisumu assessed as mortality at 50 uM administered via de-chlorinated tap water after 48 hrs", "format": "functional"}, "Aedes aegypti [12]": {"tested_on": "Aedes aegypti", "assay": "Insecticidal activity against 3rd instar larvae of Aedes aegypti Mombasa assessed as mortality at 500 uM administered via de-chlorinated tap water after 48 hrs (reference value: 0 to 2%)", "format": "functional"}, "Acetylcholinesterase [13]": {"molecular_target": "T1, Acetylcholinesterase (Anopheles gambiae, UniProt Q869C3)", "assay": "Inhibition of AChE1 in Anopheles gambiae body extract using acetylthiocholine iodide as substrate measured over 60 secs by Ellman's method"}, "Anopheles gambiae [14]": {"tested_on": "Anopheles gambiae", "assay": "Insecticidal activity against five days old adult Anopheles gambiae Kisumu assessed as mortality at 0.1 mM applied topically on upper part of pronotum after 24 hrs (reference value: 0%)", "format": "functional", "settings": "topical"}, "Acetylcholinesterase [15]": {"molecular_target": "T1, Acetylcholinesterase", "assay": "Inhibition of AChE1 in Anopheles gambiae head extract using acetylthiocholine iodide as substrate measured over 60 secs by Ellman's method"}, "Acetylcholinesterase [16]": {"molecular_target": "T1, Acetylcholinesterase", "assay": "Inhibition of recombinant full length Anopheles gambiae AChE1 expressed in baculovirus-infected Sf9 insect cells using acetylthiocholine iodide as substrate measured over 60 secs by Ellman's method"}, "Anopheles gambiae [17]": {"tested_on": "Anopheles gambiae", "assay": "Insecticidal activity against 3rd instar larvae of Anopheles gambiae Kisumu assessed as mortality at 50 uM administered via de-chlorinated tap water after 24 hrs", "format": "functional", "summary_of_the_method": "(§1)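 Kenyan strains were reared at 27-28 °C, about 80% humidity, 12/12 h light. Per compound and concentration, 25 third-instar larvae were placed in 100 ml de-chlorinated water containing the compound and kept under insectary conditions. The negative control was plain water; the positive control was propoxur at 25 µM. Mortality was scored at 24 h; 75 treated and 50 control larvae in total.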"}, "Anopheles gambiae [18]": {"tested_on": "Anopheles gambiae", "assay": "Insecticidal activity against 3rd instar larvae of Anopheles gambiae Kisumu assessed as mortality at 300 uM administered via de-chlorinated tap water after 48 hrs", "format": "functional"}, "Aedes aegypti [19]": {"tested_on": "Aedes aegypti", "assay": "Insecticidal activity against five days old adult Aedes aegypti Mombasa assessed as mortality at 0.2 nmol applied topically on upper part of pronotum after 24 hrs", "format": "functional"}, "Anopheles gambiae [20]": {"tested_on": "Anopheles gambiae", "assay": "Insecticidal activity against five days old adult Anopheles gambiae Kisumu assessed as mortality at 0.2 nmol applied topically on upper part of pronotum after 24 hrs", "format": "functional"}, "Aedes aegypti [21]": {"tested_on": "Aedes aegypti", "assay": "Insecticidal activity against 3rd instar larvae of Aedes aegypti Mombasa assessed as mortality at 50 uM administered via de-chlorinated tap water after 24 hrs", "format": "functional", "summary_of_the_method": "as §1"}, "Aedes aegypti [22]": {"tested_on": "Aedes aegypti", "assay": "Insecticidal activity against five days old adult Aedes aegypti Mombasa assessed as mortality at 2 mM applied topically on upper part of pronotum after 24 hrs (reference value: 2 to 10%)", "format": "functional", "settings": "topical"}, "Aedes aegypti [23]": {"tested_on": "Aedes aegypti", "assay": "Insecticidal activity against five days old adult Aedes aegypti Mombasa assessed as mortality at 10 mM applied topically on upper part of pronotum after 24 hrs (reference value: 3 to 15%)", "format": "functional", "settings": "topical"}, "Aedes aegypti [24]": {"tested_on": "Aedes aegypti", "assay": "Insecticidal activity against five days old adult Aedes aegypti Mombasa assessed as mortality at 2 mM applied topically on upper part of pronotum after 48 hrs (reference value: 3 to 12%)", "format": "functional", "settings": "topical"}, "Aedes aegypti [25]": {"tested_on": "Aedes aegypti", "assay": "Insecticidal activity against 3rd instar larvae of Aedes aegypti Mombasa assessed as mortality at 300 uM administered via de-chlorinated tap water after 24 hrs", "format": "functional", "summary_of_the_method": "as §1"}, "[26]": {"assay": "Inhibition of recombinant full length Aedes aegypti AChE1 expressed in baculovirus-infected Sf9 insect cells using acetylthiocholine iodide as substrate measured over 60 secs by Ellman's method", "summary_of_the_method": "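Secreted, non-purified recombinant enzyme in growth medium, tested as enzyme source. Ellman assay at 30 °C in 0.1 M phosphate buffer pH 7.4 with 0.2 mM DTNB and 1 mM acetylthiocholine iodide; A412 followed over 60 s. Compound (100 mM DMSO stock) tested at eight concentrations, maximum 1 mM. Activity set relative to eight uninhibited controls per plate; IC50 from three-parameter variable-slope fit; 2-3 independent replicates.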"}, "Aedes aegypti [27]": {"tested_on": "Aedes aegypti", "assay": "Insecticidal activity against 3rd instar larvae of Aedes aegypti Mombasa assessed as mortality at 500 uM administered via de-chlorinated tap water after 24 hrs", "format": "functional", "summary_of_the_method": "as §1"}, "Anopheles gambiae [28]": {"tested_on": "Anopheles gambiae", "assay": "Insecticidal activity against 3rd instar larvae of Anopheles gambiae Kisumu assessed as mortality at 500 uM administered via de-chlorinated tap water after 24 hrs", "format": "functional", "summary_of_the_method": "as §1"}, "Acetylcholinesterase [29]": {"molecular_target": "Acetylcholinesterase (Anopheles gambiae, UniProt Q869C3, G122S)", "assay": "Inhibition of recombinant full length Anopheles gambiae AChE1 G122S mutant expressed in baculovirus-infected Sf9 insect cells using acetylthiocholine iodide as substrate measured over 60 secs by Ellman's method"}, "Anopheles gambiae [30]": {"tested_on": "Anopheles gambiae", "assay": "Insecticidal activity against five days old adult Anopheles gambiae Kisumu assessed as mortality at 10 mM applied topically on upper part of pronotum after 24 hrs (reference value: 8 to 16%)", "format": "functional", "settings": "topical"}, "Anopheles gambiae [31]": {"tested_on": "Anopheles gambiae", "assay": "Insecticidal activity against 3rd instar larvae of Anopheles gambiae Kisumu assessed as mortality at 300 uM administered via de-chlorinated tap water after 24 hrs", "format": "functional", "summary_of_the_method": "as §1"}, "Anopheles gambiae [32]": {"tested_on": "Anopheles gambiae", "assay": "Insecticidal activity against five days old adult Anopheles gambiae Kisumu assessed as mortality at 0.01 nmol applied topically on upper part of pronotum after 24 hrs", "format": "functional"}, "Anopheles gambiae [33]": {"tested_on": "Anopheles gambiae", "assay": "Insecticidal activity against five days old adult Anopheles gambiae Kisumu assessed as mortality at 6.25 ng applied topically on upper part of pronotum after 24 hrs", "format": "functional"}, "Anopheles gambiae [34]": {"tested_on": "Anopheles gambiae", "assay": "Insecticidal activity against 3rd instar larvae of Anopheles gambiae Kisumu assessed as mortality at 25 uM administered via de-chlorinated tap water after 24 hrs", "format": "functional", "summary_of_the_method": "as §1"}, "Anopheles gambiae [35]": {"tested_on": "Anopheles gambiae", "assay": "Insecticidal activity against 3rd instar larvae of Anopheles gambiae Kisumu assessed as mortality at 25 uM administered via de-chlorinated tap water after 48 hrs", "format": "functional"}}, "data": [{"smiles": "COc1ccc(NC(=S)NCCN2CCOCC2)cc1Cl", "values": [{"measurement": "mortality at 10000 µM", "setting": "Aedes aegypti [1]", "result": 10, "unit": "%"}, {"measurement": "mortality", "setting": "Anopheles gambiae [2]", "result": 70, "unit": "%"}, {"measurement": "mortality at 10000 µM", "setting": "Anopheles gambiae [3]", "result": 77, "unit": "%"}, {"measurement": "IC50", "setting": "Acetylcholinesterase [4]", "result": 14000, "unit": "nM"}, {"measurement": "mortality at 2000 µM", "setting": "Anopheles gambiae [5]", "result": 22, "unit": "%"}, {"measurement": "Ratio IC50", "setting": "[6]", "result": 117}, {"measurement": "mortality at 50 µM", "setting": "Aedes aegypti [7]", "result": 13, "unit": "%"}, {"measurement": "mortality at 300 µM", "setting": "Aedes aegypti [8]", "result": 80, "unit": "%"}, {"measurement": "mortality at 500 µM", "setting": "Anopheles gambiae [9]", "result": 100, "unit": "%"}, {"measurement": "mortality", "setting": "Aedes aegypti [10]", "result": 0, "unit": "%"}, {"measurement": "mortality at 50 µM", "setting": "Anopheles gambiae [11]", "result": 3, "unit": "%"}, {"measurement": "mortality at 500 µM", "setting": "Aedes aegypti [12]", "result": 100, "unit": "%"}, {"measurement": "IC50", "setting": "Acetylcholinesterase [13]", "result": 150, "unit": "nM"}, {"measurement": "mortality at 100 µM", "setting": "Anopheles gambiae [14]", "result": 0, "unit": "%"}, {"measurement": "IC50", "setting": "Acetylcholinesterase [15]", "result": 190, "unit": "nM"}, {"measurement": "IC50", "setting": "Acetylcholinesterase [16]", "result": 120, "unit": "nM"}, {"measurement": "mortality at 50 µM", "setting": "Anopheles gambiae [17]", "result": 1, "unit": "%"}, {"measurement": "mortality at 300 µM", "setting": "Anopheles gambiae [18]", "result": 100, "unit": "%"}, {"measurement": "mortality", "setting": "Aedes aegypti [19]", "result": 5, "unit": "%"}, {"measurement": "mortality", "setting": "Anopheles gambiae [20]", "result": 22, "unit": "%"}, {"measurement": "mortality at 50 µM", "setting": "Aedes aegypti [21]", "result": 8, "unit": "%"}, {"measurement": "mortality at 2000 µM", "setting": "Aedes aegypti [22]", "result": 5, "unit": "%"}, {"measurement": "mortality at 10000 µM", "setting": "Aedes aegypti [23]", "result": 3, "unit": "%"}, {"measurement": "mortality at 2000 µM", "setting": "Aedes aegypti [24]", "result": 5, "unit": "%"}, {"measurement": "mortality at 300 µM", "setting": "Aedes aegypti [25]", "result": 64, "unit": "%"}, {"measurement": "IC50", "setting": "[26]", "result": 90, "unit": "nM"}, {"measurement": "mortality at 500 µM", "setting": "Aedes aegypti [27]", "result": 97, "unit": "%"}, {"measurement": "mortality at 500 µM", "setting": "Anopheles gambiae [28]", "result": 100, "unit": "%"}, {"measurement": "IC50", "setting": "Acetylcholinesterase [29]", "result": 84000, "unit": "nM"}, {"measurement": "mortality at 10000 µM", "setting": "Anopheles gambiae [30]", "result": 72, "unit": "%"}, {"measurement": "mortality at 300 µM", "setting": "Anopheles gambiae [31]", "result": 100, "unit": "%"}, {"measurement": "mortality", "setting": "Anopheles gambiae [32]", "result": 0, "unit": "%"}]}, {"smiles": "CNC(=O)Oc1ccccc1OC(C)C", "note": "[PROPOXUR]", "values": [{"measurement": "mortality", "setting": "Anopheles gambiae [33]", "result": 100, "unit": "%"}, {"measurement": "mortality at 25 µM", "setting": "Anopheles gambiae [34]", "result": 100, "unit": "%"}, {"measurement": "mortality at 25 µM", "setting": "Anopheles gambiae [35]", "result": 100, "unit": "%"}]}]}
